According to ChEMBL document CHEMBL4422635, “Structure-Based Discovery of a Subtype-Selective Inhibitor Targeting a Transient Receptor Potential Vanilloid Channel” (J Med Chem, 2019):
One block for each compound: values may come before it. Calls of active or inactive are those of the source. No cut-off for these calls is given here.

Columns and labels:
[1] = biological target: T1, Transient receptor potential cation channel subfamily V member 2 (Mus musculus) (UniProt Q9WTR1); test: Antagonist activity at mouse TRPV2 expressed in HEK293T cells assessed as inhibition of 2-APB evoked currents at -60 mV holding potential by whole-cell patch clamp assay; type: cell-based
T1 sequence (whole entry): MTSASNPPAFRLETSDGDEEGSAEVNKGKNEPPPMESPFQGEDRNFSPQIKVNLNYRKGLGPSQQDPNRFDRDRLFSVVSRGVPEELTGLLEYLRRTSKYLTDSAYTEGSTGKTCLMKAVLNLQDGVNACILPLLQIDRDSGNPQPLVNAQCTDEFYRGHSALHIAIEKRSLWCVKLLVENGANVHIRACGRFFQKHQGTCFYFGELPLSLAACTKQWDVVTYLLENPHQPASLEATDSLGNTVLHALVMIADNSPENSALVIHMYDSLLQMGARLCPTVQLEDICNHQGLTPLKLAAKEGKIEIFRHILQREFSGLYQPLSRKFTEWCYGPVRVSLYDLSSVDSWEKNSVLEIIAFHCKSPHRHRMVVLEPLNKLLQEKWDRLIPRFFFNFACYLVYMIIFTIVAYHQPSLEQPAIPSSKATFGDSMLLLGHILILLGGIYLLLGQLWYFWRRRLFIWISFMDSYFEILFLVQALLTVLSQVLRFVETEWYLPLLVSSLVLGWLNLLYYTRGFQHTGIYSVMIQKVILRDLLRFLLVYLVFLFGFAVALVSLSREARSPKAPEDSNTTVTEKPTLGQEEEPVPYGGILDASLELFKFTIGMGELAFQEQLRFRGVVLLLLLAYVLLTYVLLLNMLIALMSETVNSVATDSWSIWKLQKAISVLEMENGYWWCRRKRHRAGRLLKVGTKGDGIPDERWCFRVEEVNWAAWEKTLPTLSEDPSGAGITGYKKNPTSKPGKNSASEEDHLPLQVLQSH
Summary of the method: (§1)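 Whole-cell voltage clamp of transiently transfected HEK293T cells co-expressing GFP, recorded 36-96 h post-transfection. Hold -60 mV; pipettes 3-7 MΩ. Bath 165 mM NaCl, 10 mM HEPES pH 7.3; pipette 140 mM KCl, 10 mM HEPES pH 7.3. Room temperature (~25 °C). IC50 from Hill fits of I/I0, the current ratio after vs before inhibitor; mean ± SEM.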

[2] = biological target: T1, Transient receptor potential cation channel subfamily V member 2 (Mus musculus); test: Inhibition of mouse TRPV2 expressed in HEK293T cells assessed as inhibition of 2-APB evoked currents at 10 uM at -60 mV holding potential by whole-cell patch clamp assay; type: cell-based; summary of the method: as §1
[3] = biological target: T2, Transient receptor potential cation channel subfamily V member 2 (Homo sapiens, UniProt Q9Y5S1); test: Antagonist activity at TRPV2 (unknown origin); summary of the method: as §1
T2 sequence (Q9Y5S1 whole entry): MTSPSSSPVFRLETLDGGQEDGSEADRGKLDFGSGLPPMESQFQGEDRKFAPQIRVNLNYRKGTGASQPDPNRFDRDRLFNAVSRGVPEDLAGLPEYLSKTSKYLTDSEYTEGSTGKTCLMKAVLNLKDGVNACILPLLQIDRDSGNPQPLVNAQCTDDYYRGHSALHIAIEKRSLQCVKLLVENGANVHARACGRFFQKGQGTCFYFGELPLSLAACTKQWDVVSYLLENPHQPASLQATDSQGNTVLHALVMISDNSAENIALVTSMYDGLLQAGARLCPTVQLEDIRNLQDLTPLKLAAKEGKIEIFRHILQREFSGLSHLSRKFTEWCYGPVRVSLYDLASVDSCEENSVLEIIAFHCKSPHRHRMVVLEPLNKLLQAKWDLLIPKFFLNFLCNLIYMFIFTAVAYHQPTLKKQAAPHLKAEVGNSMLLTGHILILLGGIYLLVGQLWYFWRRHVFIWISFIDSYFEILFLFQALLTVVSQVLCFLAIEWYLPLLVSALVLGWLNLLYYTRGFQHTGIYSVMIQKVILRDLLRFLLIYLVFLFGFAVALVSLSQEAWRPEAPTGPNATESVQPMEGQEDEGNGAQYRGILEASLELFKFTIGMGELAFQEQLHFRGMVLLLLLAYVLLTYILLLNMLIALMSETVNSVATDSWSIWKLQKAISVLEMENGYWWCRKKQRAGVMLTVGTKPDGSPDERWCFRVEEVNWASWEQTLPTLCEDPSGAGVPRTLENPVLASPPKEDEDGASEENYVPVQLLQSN

Mus musculus [4] = test: Antagonist activity at mouse TRPV2/LPAR1 expressed in LPA-stimulated HEK293T cells assessed as inhibition of 2-APB evoked currents at 10 uM dosed 3 mins after LPA stimulation by whole-cell patch clamp assay; summary of the method: as §1
Mus musculus [5] = test: Antagonist activity at mouse TRPV2/LPAR1 expressed in LPA-stimulated HEK293T cells assessed as inhibition of 2-APB evoked currents at 1 uM dosed 3 mins after LPA stimulation by whole-cell patch clamp assay; summary of the method: as §1

inhibition [1]: Dose-dependent effect
inhibition [2]: Active
SMILES: COc1ccc(-c2cc(C(F)(F)F)nc(SCCC(=O)NCc3ccco3)n2)cc1

IC50 [3]: > 10 µM
SMILES: COc1ccc(/C=C/C(=O)Nc2ccccc2C(=O)O)cc1OC [TRANILAST]

SMILES: Cc1noc(-c2ccc(-c3ccc(CC(=O)O)cc3)cc2)c1NC(=O)O[C@H](C)c1ccccc1Cl
inhibition (Mus musculus [4]): Active
inhibition (Mus musculus [5]): Active

inhibition [1]: Dose-dependent effect
SMILES: CN1CCN(c2cc(C(F)(F)F)nc(SCCC(=O)NCc3ccco3)n2)CC1
